How the values were obtained:
SK-MEL-3 xenografts = assay: Tissue distribution in mice bearing SK-MEL-3 xenografts; assay type: in vivo, NCr^nu/nu mice; conditions: SK-MEL-3 xenograft mice; for Tissue distribution: Blood: tail vein
Procedure, shortened: (§1)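 Male athymic NCr nu/nu mice received 0.25 mL of cells (8 × 10⁶/mL in 1:1 D-PBS-glucose-pyruvate/Matrigel) into the right hind flank. Tumours were used at 100–500 mm³ (~21 days). Tail-vein bolus of ~74 KBq tracer in 0.05 mL; n = 5 per time point. Mice were killed by CO₂ at 1, 4 and 24 h. Organs and tumour were weighed wet and gamma-counted; results are %ID/g, mean ± SD.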

A375 xenografts = assay: Tissue distribution in mice bearing A375 xenografts; assay type: in vivo, NCr^nu/nu mice; conditions: A375 xenograft mice
Procedure, shortened: as §1

What does the source list for `CCN(CC)CCNC(=O)c1cc(I)c(NC(=O)c2ccc(F)cc2)cc1OC` [[^131I]MIP-1145, N-(2-diethylamino-ethyl)-4-(4-fluoro-benzamido)-5-iodo-2-methoxy-benzamide]?
Tissue distribution: Adipose (SK-MEL-3 xenografts; 1 hour): 4.15 ± 2.89 %ID/g; Tissue distribution: Bone (SK-MEL-3 xenografts; 1 hour): 1.71 ± 0.28 %ID/g; Tissue distribution: Brain (SK-MEL-3 xenografts; 1 hour): 0.82 ± 0.06 %ID/g; Tissue distribution: Heart (SK-MEL-3 xenografts; 1 hour): 2.36 ± 0.18 %ID/g; Tissue distribution: Kidneys (SK-MEL-3 xenografts; 1 hour): 16.55 ± 0.52 %ID/g; Tissue distribution: Large Intestine (SK-MEL-3 xenografts; 1 hour): 2.93 ± 0.54 %ID/g; Tissue distribution: Liver (SK-MEL-3 xenografts; 1 hour): 7.94 ± 1.12 %ID/g; Tissue distribution: Lungs (SK-MEL-3 xenografts; 1 hour): 9.70 ± 1.28 %ID/g; Tissue distribution: Skeletal Muscle (SK-MEL-3 xenografts; 1 hour): 1.39 ± 0.16 %ID/g; Tissue distribution: Small Intestine (SK-MEL-3 xenografts; 1 hour): 15.19 ± 1.50 %ID/g; Tissue distribution: Spleen (SK-MEL-3 xenografts; 1 hour): 7.26 ± 1.18 %ID/g; Tissue distribution: Stomach (SK-MEL-3 xenografts; 1 hour): 12.85 ± 2.53 %ID/g; Tissue distribution: Testes (SK-MEL-3 xenografts; 1 hour): 1.51 ± 0.18 %ID/g; Tissue distribution: Tumor (SK-MEL-3 xenografts; 1 hour): 3.77 ± 1.68 %ID/g; Tissue distribution: Blood (SK-MEL-3 xenografts; 1 hour post-injection): 0.75 ± 0.12 %ID/g; Tissue distribution: Adipose (SK-MEL-3 xenografts; 4 hours): 1.03 ± 0.26 %ID/g; Tissue distribution: Bone (SK-MEL-3 xenografts; 4 hours): 0.95 ± 0.14 %ID/g; Tissue distribution: Brain (SK-MEL-3 xenografts; 4 hours): 0.19 ± 0.02 %ID/g; Tissue distribution: Heart (SK-MEL-3 xenografts; 4 hours): 1.32 ± 0.18 %ID/g; Tissue distribution: Kidneys (SK-MEL-3 xenografts; 4 hours): 13.12 ± 2.68 %ID/g; Tissue distribution: Large Intestine (SK-MEL-3 xenografts; 4 hours): 18.91 ± 3.84 %ID/g; Tissue distribution: Liver (SK-MEL-3 xenografts; 4 hours): 5.18 ± 0.59 %ID/g; Tissue distribution: Lungs (SK-MEL-3 xenografts; 4 hours): 6.87 ± 1.33 %ID/g; Tissue distribution: Skeletal Muscle (SK-MEL-3 xenografts; 4 hours): 0.73 ± 0.16 %ID/g; Tissue distribution: Small Intestine (SK-MEL-3 xenografts; 4 hours): 17.21 ± 2.05 %ID/g; Tissue distribution: Spleen (SK-MEL-3 xenografts; 4 hours): 3.75 ± 0.60 %ID/g; Tissue distribution: Stomach (SK-MEL-3 xenografts; 4 hours): 10.74 ± 2.52 %ID/g; Tissue distribution: Testes (SK-MEL-3 xenografts; 4 hours): 1.07 ± 0.09 %ID/g; Tissue distribution: Tumor (SK-MEL-3 xenografts; 4 hours): 8.82 ± 3.55 %ID/g; Tumor:blood ratio (SK-MEL-3 xenografts; 4 hours post-injection): 25.2; Tissue distribution: Blood (SK-MEL-3 xenografts; 4 hours post-injection): 0.35 ± 0.04 %ID/g; Tissue distribution: Adipose (SK-MEL-3 xenografts; 24 hours): 0.09 ± 0.05 %ID/g; Tissue distribution: Bone (SK-MEL-3 xenografts; 24 hours): 0.09 ± 0.08 %ID/g; Tissue distribution: Brain (SK-MEL-3 xenografts; 24 hours): 0.01 ± 0.01 %ID/g; Tissue distribution: Heart (SK-MEL-3 xenografts; 24 hours): 0.04 ± 0.03 %ID/g; Tissue distribution: Kidneys (SK-MEL-3 xenografts; 24 hours): 0.51 ± 0.18 %ID/g; Tissue distribution: Large Intestine (SK-MEL-3 xenografts; 24 hours): 2.24 ± 0.67 %ID/g; Tissue distribution: Liver (SK-MEL-3 xenografts; 24 hours): 0.50 ± 0.07 %ID/g; Tissue distribution: Lungs (SK-MEL-3 xenografts; 24 hours): 0.29 ± 0.08 %ID/g; Tissue distribution: Skeletal Muscle (SK-MEL-3 xenografts; 24 hours): 0.03 ± 0.02 %ID/g; Tissue distribution: Small Intestine (SK-MEL-3 xenografts; 24 hours): 1.03 ± 0.24 %ID/g; Tissue distribution: Spleen (SK-MEL-3 xenografts; 24 hours): 0.12 ± 0.03 %ID/g; Tissue distribution: Stomach (SK-MEL-3 xenografts; 24 hours): 1.41 ± 0.53 %ID/g; Tissue distribution: Testes (SK-MEL-3 xenografts; 24 hours): 0.22 ± 0.02 %ID/g; Tissue distribution: Tumor (SK-MEL-3 xenografts; 24 hours): 5.91 ± 3.94 %ID/g; Tumor:blood ratio (SK-MEL-3 xenografts; 24 hours post-injection): 197; Tissue distribution: Blood (SK-MEL-3 xenografts; 24 hours post-injection): 0.03 ± 0.00 %ID/g; Tissue distribution: Adipose (A375 xenografts; 1 hour): 1.56 ± 0.23 %ID/g; Tissue distribution: Bone (A375 xenografts; 1 hour): 1.34 ± 0.12 %ID/g; Tissue distribution: Brain (A375 xenografts; 1 hour): 0.60 ± 0.17 %ID/g; Tissue distribution: Heart (A375 xenografts; 1 hour): 1.96 ± 0.33 %ID/g; Tissue distribution: Kidneys (A375 xenografts; 1 hour): 14.26 ± 2.73 %ID/g; Tissue distribution: Large Intestine (A375 xenografts; 1 hour): 2.69 ± 0.49 %ID/g; Tissue distribution: Liver (A375 xenografts; 1 hour): 6.79 ± 1.33 %ID/g; Tissue distribution: Lungs (A375 xenografts; 1 hour): 9.81 ± 0.88 %ID/g; Tissue distribution: Skeletal Muscle (A375 xenografts; 1 hour): 1.03 ± 0.09 %ID/g; Tissue distribution: Small Intestine (A375 xenografts; 1 hour): 9.19 ± 3.32 %ID/g; Tissue distribution: Spleen (A375 xenografts; 1 hour): 4.54 ± 1.34 %ID/g; Tissue distribution: Stomach (A375 xenografts; 1 hour): 6.22 ± 2.34 %ID/g; Tissue distribution: Testes (A375 xenografts; 1 hour): 1.58 ± 0.22 %ID/g; Tissue distribution: Tumor (A375 xenografts; 1 hour): 2.38 ± 0.75 %ID/g; Tissue distribution: Blood (A375 xenografts; 1 hour post-injection, tail vein): 0.46 ± 0.05 %ID/g; Tissue distribution: Adipose (A375 xenografts; 4 hours): 1.10 ± 0.46 %ID/g; Tissue distribution: Bone (A375 xenografts; 4 hours): 0.74 ± 0.07 %ID/g; Tissue distribution: Brain (A375 xenografts; 4 hours): 0.16 ± 0.01 %ID/g; Tissue distribution: Heart (A375 xenografts; 4 hours): 1.04 ± 0.06 %ID/g; Tissue distribution: Kidneys (A375 xenografts; 4 hours): 8.53 ± 1.20 %ID/g
